Data from the RNAGym collection of RNA variant scans (doi:10.1002/anie.201605470).

B1: Osa-1-4 twister ribozyme (parent)
chain: CCGCCUAACACUGCCAAUGCCGGUCCCAAGCCCGGAUAAAAGUGGAGGGGGCGG

Variants of: B1
Test: self-cleavage, relative activity (ratio to wild type); higher = more cleavage; co-transcriptional
Method in brief: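 For each read, cleavage status was taken from whether upstream sequence was present. The reads came from an Oryza sativa twister ribozyme of 54 nucleotides, whose DNA template was synthesised with 97 % wild-type base and 1 % of each other base at the 48 positions downstream of the cleavage site. The template was transcribed in vitro at 37 °C for 2 h with co-transcriptional self-cleavage, and the RNA was reverse-transcribed using a template-switching oligonucleotide, PCR-amplified and deep-sequenced. Relative activity is the fraction cleaved normalised to wild type.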

Variant | self-cleavage
A36C U37G | 0.93
A36C U37A | 0.53
A36C U37C | 0.98
A36G U18C | 0.98
A36G U18G | 0.85
A36G U18A | 0.98
A36C C27U | 0.09
A36C C27G | 0.05
A36C C27A | 0.07
A36G G49C | 0.08
A36G G49U | 0.27
A36G G49A | 0.24
A36G C9G | 0.89
A36G C9A | 0.53
A36G C9U | 0.77
A36G C25A | 0.22
A36G C25U | 0.94
A36G C25G | 0.13
A36G C15A | 0.85
A36G C15U | 0.89
A36G C15G | 0.84
A36C C15A | 0.24
A36C C15G | 0.25
A36C C15U | 0.12

Variant | self-cleavage
A36C G13A | 0.04
A36C G13U | 0.02
A36C G13C | 0.03
A36G C33A | 0.14
A36G C33U | 0.94
A36G C33G | 0.09
A36G G51U | 0.37
A36G G51A | 0.78
A36G G51C | 0.18
A36U C9U | 0.83
A36U C9A | 0.47
A36U C9G | 0.9
A36C U12A | 0.13
A36C U12G | 0.13
A36C U12C | 0.08
A36U C26U | 1
A36U C26A | 0.04
A36U C26G | 0.08
A36C G51C | 0.07
A36C G51A | 0.28
A36C G51U | 0.11
A36G U37C | 1.04
A36G U37A | 1.02
A36G U37G | 1.03

Variant | self-cleavage
A36C G50A | 0.77
A36C G50U | 0.37
A36C G50C | 0.22
A36C G22C | 0.08
A36C G22A | 0.6
A36C G22U | 0.35
A36U C15U | 0.31
A36U C15G | 0.4
A36U C15A | 0.51
A36U A38C | 1.02
A36U A38G | 1
A36U A38U | 0.97
A36C G42U | 0.04
A36C G42A | 0.1
A36C G42C | 0.08
A36C C31A | 0.03
A36C C31U | 0.1
A36C C31G | 0.04
A36C C11G | 0.08
A36C C11U | 0.26
A36C C11A | 0.11
A36C A40C | 0.05
A36C A40U | 0.13
A36C A40G | 0.12

Variant | self-cleavage
A36G G22C | 0.07
A36G G22A | 1.01
A36G G22U | 0.57
A36U G22C | 0.19
A36U G22A | 1.05
A36U G22U | 0.9
A36U A40G | 0.84
A36U A40U | 0.63
A36U A40C | 0.08
A36U G45C | 0.05
A36U G45A | 0.46
A36U G34C | 0.66
A36U G34U | 0.84
A36U G34A | 0.86
A36G U12A | 0.99
A36G U12G | 0.39
A36G U12C | 0.69
A36C G34C | 0.39
A36C G34A | 0.88
A36C G34U | 0.75
A36G G50U | 1.04
A36G G50C | 1.04
A36G G50A | 0.76
A36C C25A | 0.06

Variant | self-cleavage
A36C C25U | 0.1
A36C C25G | 0.04
A36G G45A | 0.54
A36G G45U | 0.21
A36G G45C | 0.07
A36G G42C | 0.24
A36G G42A | 0.8
A36G G42U | 0.08
A36C A39G | 0.2
A36C A39U | 0.15
A36C A39C | 0.15
A36U C14G | 0.13
A36U C14U | 0.5
A36U C14A | 0.07
A36C C21A | 0.54
A36C C21G | 0.05
A36C C21U | 0.46
A36G G34C | 0.31
A36G G34U | 0.82
A36G G34A | 0.91
A36U C20A | 0.82
A36U C20U | 0.99
A36U C20G | 0.19
A36C A46G | 0.06

Variant | self-cleavage
A36C A46C | 0.07
A36C A46U | 0.05
A36U G23A | 0.72
A36U G23C | 0.05
A36U G23U | 0.18
A36G G48U | 0.12
A36G G48C | 0.15
A36G G48A | 0.15
A36G C27U | 0.32
A36G C27A | 0.38
A36G C27G | 0.13
A36C G44C | 0.58
A36C G44U | 0.37
A36C G44A | 0.16
A36C G47C | 0.06
A36C G47U | 0.07
A36C G47A | 0.07
A36U A8C | 0.09
A36U A8U | 0.34
A36U A8G | 0.71
A36G A38G | 0.99
A36G A38C | 1.07
A36G A38U | 1.01
A36G C14U | 0.88

Variant | self-cleavage
A36G C14G | 0.37
A36G C14A | 0.19
A36G G23C | 0.07
A36G G23U | 0.13
A36G G23A | 0.62
A36U A41U | 1.02
A36U A41G | 0.68
A36U A41C | 0.99
A36C G49U | 0.06
A36C G49C | 0.06
A36C G49A | 0.06
A36U C27U | 0.28
A36U C27G | 0.09
A36U C27A | 0.29
A36C A41U | 0.91
A36C A41C | 0.6
A36C A41G | 0.13
A36G G19U | 0.99
A36G G19C | 0.13
A36G G19A | 0.8
A36U C11U | 0.94
A36U C11G | 0.72
A36U C11A | 0.87
